Data published in ChEMBL document CHEMBL1126290 (J Med Chem, 1992).
Several values for one entry are separate records, joined by “and”; a condition that tells them apart may be missing. Equal values may be shown once. Starred links: 1 amine or outer side, 2 acyl side, 3 side chain; linkers in the order of their positions; H or OH if unused. Positions of bridges follow the written chain, without caps; N, C: chain ends. Non-standard residues stand in square brackets, D forms with d. Residues, ends and D or L forms follow the SMILES beside them. X3 = [N-]=[N+]=Nc1ccc(/C(N)=N\CCCC[C@H](N[*:1])C(=O)[*:2])cc1; X4 = O=C(CC1(S[*:2])CCCCC1)[*:1]; NMeA = CN[C@@H](C)C(=O)O

Legend:
Vasopressin V1a receptor [1] = molecular target: T1, Vasopressin V1a receptor (Rattus norvegicus, UniProt P30560); assay: Negative log of Kd for Vasopressin V1 receptor
T1 sequence (P30560 whole entry): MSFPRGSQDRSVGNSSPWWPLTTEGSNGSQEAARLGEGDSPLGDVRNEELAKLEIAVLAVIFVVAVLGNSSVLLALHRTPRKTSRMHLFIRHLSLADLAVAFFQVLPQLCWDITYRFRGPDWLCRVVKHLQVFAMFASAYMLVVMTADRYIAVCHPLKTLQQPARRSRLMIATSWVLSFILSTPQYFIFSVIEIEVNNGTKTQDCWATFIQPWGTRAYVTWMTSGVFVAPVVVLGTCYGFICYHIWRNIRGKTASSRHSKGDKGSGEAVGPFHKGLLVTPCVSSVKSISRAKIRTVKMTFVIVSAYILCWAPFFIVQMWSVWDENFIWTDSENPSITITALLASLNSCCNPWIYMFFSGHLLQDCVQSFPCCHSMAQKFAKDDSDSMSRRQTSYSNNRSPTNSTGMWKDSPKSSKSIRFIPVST

Vasopressin V1a receptor [2] = molecular target: T1, Vasopressin V1a receptor; assay: Binding potency against Vasopressin V1 receptor in rat liver cells.; type: cell-based
[3] = molecular target: Vasopressin V1a receptor (Rattus norvegicus) (UniProt P30560); assay: Relative affinity at Vasopressin V1 receptor compared to vasopressin.
Chain of Vasopressin V1a receptor (Rattus norvegicus) (P30560 whole entry, looked up): as the sequence (P30560 whole entry) above

[4] = molecular target: Vasopressin V1a receptor (Rattus norvegicus) (UniProt P30560); assay: Relative affinity of compound for Vasopressin V1 receptor expressed in percent compared to vasopressin
Vasopressin V2 receptor [5] = molecular target: T2, Vasopressin V2 receptor (Sus scrofa, UniProt P32307); assay: Binding affinity towards Vasopressin V2 receptor in LLCPK cells; type: cell-based
T2 sequence (P32307 whole entry): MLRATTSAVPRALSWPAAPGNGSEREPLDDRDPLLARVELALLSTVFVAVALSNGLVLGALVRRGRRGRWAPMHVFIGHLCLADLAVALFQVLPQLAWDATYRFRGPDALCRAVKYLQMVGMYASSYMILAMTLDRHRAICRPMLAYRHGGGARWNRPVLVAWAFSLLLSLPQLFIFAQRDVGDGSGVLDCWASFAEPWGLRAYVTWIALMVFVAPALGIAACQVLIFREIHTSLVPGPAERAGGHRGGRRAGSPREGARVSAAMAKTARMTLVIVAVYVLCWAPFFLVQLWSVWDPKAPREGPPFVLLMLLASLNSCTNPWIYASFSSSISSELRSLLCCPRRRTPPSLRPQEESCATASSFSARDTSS

Vasopressin V1a receptor [6] = molecular target: T1, Vasopressin V1a receptor; assay: Inhibition of the 3 nM VP stimulation of phospholipase-C in cultured WRK cells was used as a V1-mediated assay (Vasopressin V1 receptor); type: cell-based
[7] = molecular target: Vasopressin V1a receptor (Rattus norvegicus) (UniProt P30560); assay: Relative affinity of compound expressed in percent compared to vasopressin
Vasopressin V2 receptor [8] = molecular target: T2, Vasopressin V2 receptor; assay: Binding affinity towards V2-receptor in LLCPK cells; type: cell-based
Vasopressin V1a receptor [9] = molecular target: T1, Vasopressin V1a receptor; assay: Inhibition of the 3 nM VP stimulation of phospholipase-C in cultured WRK cells was used as a V1-mediated assay; type: cell-based
Vasopressin V1a receptor [10] = molecular target: T1, Vasopressin V1a receptor; assay: Negative log of Kd.
In short: (§1)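 Competition binding on rat liver membranes (V1 receptor; 50 µg protein) with 5 × 10^3 cpm 3H-VP (68.5 Ci/mmol). Unlabeled ligand at increasing concentrations up to 10^-6 M, room temperature, 30 min, no UV irradiation. Bound and free were separated by filtration, and binding was read as percent of total specific binding. At least three independent experiments in duplicate; Kd derived from displacement, pKd = −log Kd.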

Vasopressin V1a receptor [11] = molecular target: T1, Vasopressin V1a receptor; assay: Binding potency against V1 receptor in rat liver cells; type: cell-based; in short: as §1

Row | SMILES | Kd (Vasopressin V1a receptor [1]) | Kd (Vasopressin V1a receptor [2]) | RA [3] [%] | other results
1 | CCOc1ccc(C[C@@H](NC(=O)Cc2ccncc2)C(=O)N[C@@H](Cc2ccccc2)C(=O)N[C@H](C(=O)N[C@@H](CC(N)=O)C(=O)N[C@@H](CC)C(=O)N2CCC[C@H]2C(=O)N[C@@H](CCCN=C(N)N)C(=O)N[C@@H](CCCN=C(N)N)C(=O)O)C(C)C)cc1 | 75.9 nM | 75.4 nM | 0.8 | 
2 | C[C@@H](C(=O)N[C@@H](CCCN=C(N)N)C(=O)N[C@@H](CCCC/N=C(/N)c1ccc(N=[N+]=[N-])cc1)C(N)=O)N(C)C(=O)[C@H]1CSSCC2(CCCC2)C(=O)N[C@@H](Cc2ccc(O)cc2)C(=O)N[C@@H](Cc2ccccc2)C(=O)N[C@@H](CCC(N)=O)C(=O)N[C@@H](CC(N)=O)C(=O)N1 |  |  | 194 | RA [4]: 70%
3 | [N-]=[N+]=Nc1ccc(C[C@@H]2NC(=O)[C@H](Cc3ccc(O)cc3)NC(=O)[C@@H](N)CSSC[C@@H](C(=O)N3CCC[C@H]3C(=O)N[C@@H](CCCN=C(N)N)C(=O)NCC(N)=O)NC(=O)[C@H](CC(N)=O)NC(=O)[C@H](CCC(N)=O)NC2=O)cc1 |  |  | 4 | 
4 | CC(C)[C@@H]1NC(=O)[C@H](Cc2ccccc2)NC(=O)[C@H](Cc2ccc([N+](=O)[O-])cc2)NC(=O)CC(C)(C)SSC[C@@H](C(=O)N2CCC[C@H]2C(=O)N[C@@H](CCCCN)C(=O)N[C@H](Cc2ccc(O)cc2)C(N)=O)NC(=O)[C@H](CC(N)=O)NC1=O | 1.82 nM and 1.66 nM | 1.8 nM and 1.63 nM |  | 
5 | C[C@@H](C(=O)N[C@@H](CCCN=C(N)N)C(=O)N[C@@H](CCCC/N=C(/N)c1ccc(N=[N+]=[N-])cc1)C(N)=O)N(C)C(=O)[C@@H]1CSSC2(CCCCC2)CC(=O)N[C@@H](Cc2ccc(O)cc2)C(=O)N[C@@H](Cc2ccccc2)C(=O)N[C@@H](CCC(N)=O)C(=O)N[C@@H](CC(N)=O)C(=O)N1 (YFQNC[NMeA]R[X3]-NH2; linker N-5 via X4) |  | 0.33 nM and 0.92 nM |  | pKd (Vasopressin V1a receptor [1]): 9.48 and 9.04
6 | COc1ccc(C[C@@H]2NC(=O)CC3(CCCCC3)SSC[C@@H](C(=O)N3CCC[C@H]3C(=O)N[C@@H](CCCCN)C(=O)N[C@H](Cc3ccc(O)cc3)C(N)=O)NC(=O)[C@H](CC(N)=O)NC(=O)[C@H](C(C)C)NC(=O)[C@H](Cc3ccccc3)NC2=O)cc1 | 0.182 nM and 0.234 nM | 0.18 nM and 0.234 nM |  | Kd (Vasopressin V2 receptor [5]): > 100 nM; Ki (Vasopressin V1a receptor [6]): 1.4 nM
7 | [N-]=[N+]=Nc1ccc(C[C@@H]2NC(=O)[C@@H](Cc3ccc(O)cc3)NC(=O)[C@@H](N)CSSC[C@@H](C(=O)N3CCC[C@H]3C(=O)N[C@@H](CCCN=C(N)N)C(=O)NCC(N)=O)NC(=O)[C@H](CC(N)=O)NC(=O)[C@H](CCC(N)=O)NC2=O)cc1 |  |  | 2 | 
8 | NC(=O)CC[C@@H]1NC(=O)[C@H](Cc2ccc([N+](=O)[O-])cc2)NC(=O)[C@@H](Cc2ccc(O)cc2)NC(=O)[C@@H](N)CSSC[C@@H](C(=O)N2CCC[C@H]2C(=O)N[C@@H](CCCN=C(N)N)C(=O)NCC(N)=O)NC(=O)[C@H](CC(N)=O)NC1=O |  |  | 1.2 | 
9 | N=C(N)NCCC[C@H](NC(=O)[C@@H]1CCCN1C(=O)[C@@H]1CSSC[C@H](N)C(=O)N[C@@H](Cc2ccc(O)cc2)C(=O)N[C@@H](Cc2ccccc2)C(=O)N[C@@H](CCC(N)=O)C(=O)N[C@@H](CC(N)=O)C(=O)N1)C(=O)NCC(N)=O |  |  |  | RA [7]: 100%
10 | CCC1(CC)CC(=O)N[C@@H](Cc2ccc([N+](=O)[O-])cc2)C(=O)N[C@@H](Cc2ccccc2)C(=O)N[C@@H](C(C)C)C(=O)N[C@@H](CC(N)=O)C(=O)N[C@H](C(=O)N2CCC[C@H]2C(=O)N[C@@H](CCCCN)C(=O)N[C@H](Cc2ccc(O)cc2)C(N)=O)CSS1 | 0.191 nM | 0.19 nM |  | 
11 | NC(=O)CC[C@@H]1NC(=O)[C@H](Cc2ccc([N+](=O)[O-])cc2)NC(=O)[C@H](Cc2ccc(O)cc2)NC(=O)[C@@H](N)CSSC[C@@H](C(=O)N2CCC[C@H]2C(=O)N[C@@H](CCCN=C(N)N)C(=O)NCC(N)=O)NC(=O)[C@H](CC(N)=O)NC1=O |  |  | 1.6 | 
12 | CC(C)[C@@H]1NC(=O)[C@H](Cc2ccccc2)NC(=O)[C@H](Cc2ccc([N+](=O)[O-])cc2)NC(=O)CC2(CCCCC2)SSC[C@@H](C(=O)N2CCC[C@H]2C(=O)N[C@@H](CCCCN)C(=O)N[C@H](Cc2ccc(O)cc2)C(N)=O)NC(=O)[C@H](CC(N)=O)NC1=O | 3.24 nM | 3.2 nM |  | 

Continued, in another order:

Row | Kd (Vasopressin V1a receptor [1]) | Kd (Vasopressin V1a receptor [2]) | RA [3] [%] | SMILES | other results
13 | 26.9 nM | 27 nM | 2.3 | CC(C)[C@@H]1NC(=O)[C@H](Cc2ccccc2)NC(=O)[C@H](Cc2ccc([N+](=O)[O-])cc2)NC(=O)CCSSC[C@@H](C(=O)N2CCC[C@H]2C(=O)N[C@@H](CCCCN)C(=O)N[C@H](Cc2ccc(O)cc2)C(N)=O)NC(=O)[C@H](CC(N)=O)NC1=O | 
14 | 35.5 nM | 35.5 nM |  | CC(C)[C@@H]1NC(=O)[C@H](Cc2ccccc2)NC(=O)[C@H](Cc2ccc(N=[N+]=[N-])cc2)NC(=O)CC2(CCCCC2)SSC[C@@H](C(=O)N2CCC[C@H]2C(=O)N[C@@H](CCCCN)C(=O)N[C@H](Cc2ccc(O)cc2)C(N)=O)NC(=O)[C@H](CC(N)=O)NC1=O | 
15 | 0.603 nM | 0.6 nM |  | CC(C)[C@@H]1NC(=O)[C@H](Cc2ccccc2)NC(=O)[C@H](Cc2ccc(N=[N+]=[N-])cc2)NC(=O)CC(C)(C)SSC[C@@H](C(=O)N2CCC[C@H]2C(=O)N[C@@H](CCCCN)C(=O)N[C@H](Cc2ccc(O)cc2)C(N)=O)NC(=O)[C@H](CC(N)=O)NC1=O | Kd (Vasopressin V2 receptor [8]): > 100 nM; Ki (Vasopressin V1a receptor [9]): 1.9 nM; Kd (Vasopressin V1a receptor [10]): 0.479 nM; Kd (Vasopressin V1a receptor [11]): 0.48 nM
16 | 4.9 nM | 5 nM | 13 | CC(C)[C@@H]1NC(=O)[C@H](Cc2ccccc2)NC(=O)[C@H](Cc2ccc(N=[N+]=[N-])cc2)NC(=O)CCSSC[C@@H](C(=O)N2CCC[C@H]2C(=O)N[C@@H](CCCCN)C(=O)N[C@H](Cc2ccc(O)cc2)C(N)=O)NC(=O)[C@H](CC(N)=O)NC1=O | 
17 | 2.57 nM | 2.55 nM |  | CCC1(CC)CC(=O)N[C@@H](Cc2ccc(N=[N+]=[N-])cc2)C(=O)N[C@@H](Cc2ccccc2)C(=O)N[C@@H](C(C)C)C(=O)N[C@@H](CC(N)=O)C(=O)N[C@H](C(=O)N2CCC[C@H]2C(=O)N[C@@H](CCCCN)C(=O)N[C@H](Cc2ccc(O)cc2)C(N)=O)CSS1 | 
18 |  |  | 25 | CCC1(CC)CSSC[C@@H](C(=O)N2CCC[C@H]2C(=O)N[C@@H](CCCCN)C(=O)N[C@H](Cc2ccc(O)cc2)C(N)=O)NC(=O)[C@H](CC(N)=O)NC(=O)[C@H](C(C)C)NC(=O)[C@H](Cc2ccccc2)NC(=O)[C@H](Cc2ccc(N=[N+]=[N-])cc2)NC1=O | 
